Results taken from PubChem BioAssay AID651787 (The Scripps Research Institute Molecular Screening Center, 2012).
In all, about 2,400 compounds went through this assay and about 1,200 (50%) were called active. So high a share suggests a set chosen from earlier hits. Only a sample is shown. Values without a mark were called inactive.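 How the source made its calls: active means activation above the run cutoff, the mean activation over all tested wells plus 3 SD (cut at about 12% in these data); inactive means the rest.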

assay: calcium rise in parental Ga16 cells – cell-based, fluorescence, CHO-Ga16 parental line, counter-screen for hTAAR1 agonist project (AID 651787); details: Fluo-8 calcium fluorescence, at 3 µM, active compounds read high, normalized to maximal ATP response, DMSO zero;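 further: 0% = DMSO wells and 100% = maximal ATP response on the peak over basal ratio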
Procedure, shortened: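 Test system: Parental CHO cells stably overexpressing Gα16, lacking hTAAR1 | Input: 750 cells in each well | Compound dosing: One dose of 3 µM (nominal) | Timing: 17-24 h seeding, dye 75 min 37 °C, 30 min RT | Measured by: Fluo-8 calcium-dye fluorescence | Read-out basis: % activation from peak-to-basal fluorescence ratio, DMSO to ATP scale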

Compound | activation
O=[N+]([O-])c1cc(S(=O)(=O)NCCc2ccccn2)ccc1Cl | 2.99%
COc1ccc(C(=O)NC(=S)NNC(=O)CCc2ccccc2)cc1 | 87.2% (active)
Nc1cccc2c1C(=O)N(Cc1nnc(-c3ccccc3Br)o1)C2=O | 60.4% (active)
O=C(Cc1ccc(Cl)cc1)NC(=S)Nc1ccccc1O | 103% (active)
CCc1ccccc1S(=O)(=O)Cc1ccc(C(=O)NCCc2ccccc2)o1 | 5.88%
CCCCc1c(-c2ccc(Cl)cc2)ncn1CCc1ccccc1OC | 16.1% (active)
Cc1cc(C)c2cc(C#N)c(N3CCNCC3)nc2c1 | -0.65%
Cc1onc(-c2ccccc2)c1C(=O)NNC(=S)NC(=O)c1ccc(F)cc1 | 105% (active)
CSc1nc(N)c(C#N)c(-c2ccccc2Cl)c1C#N | 54.2% (active)
Cc1cc2nc3c(=O)[nH]c(=O)nc-3n(C[C@H](O)[C@H](O)[C@H](O)CO)c2cc1C | 138% (active)
COc1ccc(OC)c(C(c2nnnn2C(C)(C)C)N2CCc3ccccc3C2)c1 (configuration not stated) | -0.7%
CC(NC(=O)c1cc(-c2ccccc2)on1)c1ccccc1 (configuration not stated) | 37.5% (active)
Nc1nnn(CC(=O)N/N=C/c2ccccc2)n1 | -0.59%
COc1ccc2c(c1)OC(O)(C(F)(F)C(F)F)CC2=O (configuration not stated) | 27.7% (active)
O=C(Nc1cccc(NC(=O)c2ccc(Br)cc2)c1)c1ccccc1 | 5.7%
Cc1c(CNCCc2ccccc2)c(C(=O)O)c(C)n1-c1ccccc1 | 1.76%
CN(C(=O)CN(CCO)CC(=O)N(C)C(C)(C)Cc1ccccc1)C(C)(C)Cc1ccccc1 | 84.7% (active)
CCOc1ccc(Br)cc1CSC(=N)N | 9.07%
CCCCCc1c(-c2ccc(OC)c(OC)c2)ncn1CCc1ccccc1OC | 17.4% (active)
C#CCOc1ccc(/C=C2/C(=O)NN(c3ccccc3)C2=O)cc1OC | 45.9% (active)
O=C(NNC(=S)NC(=O)c1cn(-c2ccccc2)nc1-c1ccccc1)c1ccncc1 | 79.1% (active)
COc1ccc2cc(-c3[nH]ncc3CNCCn3nc(C)cc3C)ccc2c1 | 0.78%
O=C(Nc1ccc(Cl)cc1)N1CCc2[nH]c3ccccc3c2C1 | 1.95%
CCN(CC)c1ccc2oc(=O)c(C)nc2c1 | 43.7% (active)

Compound | activation
COc1ccc(OC)c(NC(=S)N2CCc3ccccc3C2)c1 | 0.03%
S=C(NCCCc1cnc[nH]1)NCCCN(Cc1ccc(Cl)c(Cl)c1)c1ccc(Br)cn1 | 26.5% (active)
O=C(Nc1ccncc1)Nc1ccc(F)cc1 | 4.69%
Nc1cc(OC(=O)c2ccccc2Br)nn1S(=O)(=O)c1ccccc1 | 39.3% (active)
O=C1CCCC(O)=C1C=NCCc1ccccc1 | 5.18%
c1ccc(C2CNCc3c2ccc2ccccc32)cc1 (configuration not stated) | 25.6% (active)
CCCCOc1ccc(CSC(=N)N)cc1[N+](=O)[O-] | 22.3% (active)
Cn1c(=O)c(=O)n(C)c2cc(S(=O)(=O)NCCc3ccccc3)ccc21 | 0.95%
O=C(NCCc1ccccc1)C(=O)NCC1OCCN1S(=O)(=O)c1cccs1 (configuration not stated) | 1.98%
CCC(c1nnnn1Cc1ccco1)N(CCc1ccccc1)Cc1cc2cccc(C)c2[nH]c1=O (configuration not stated) | 8.41%
NC[C@H](Cc1ccccc1)NCCc1cc(C(F)(F)F)cc(C(F)(F)F)c1 | 21.6% (active)
CN(C)c1ccc(/C=C2\NC(=S)N(Cc3ccccc3)C2=O)cc1 | 67.4% (active)
Cc1ccc(Cl)cc1N1CCN(C(=O)c2cccc3c(=O)c(C)c(-c4ccccc4)oc23)CC1 | 78.9% (active)
OC(CNCCc1ccc(Cl)cc1Cl)COc1ccccc1 (configuration not stated) | 17.8% (active)
C[C@H](NC(=O)c1ccccc1)C(=O)OCC(=O)c1c[nH]c2ccccc12 | 0%
c1ccc(-c2csc(N3CCc4ccccc4C3)n2)cc1 | 0.58%
O=C(N[C@H](C(=O)N1CCC[C@H]1C(=O)NCCc1ccccc1Cl)c1ccccc1)c1ccccc1 | 1.78%
CCCOc1ccc(-c2c(C(=O)N/N=C/c3ccco3)nnn2-c2nonc2N)cc1 | 39.5% (active)
COc1cccc(-c2cnc(OC(C)(C)C)nc2OC(C)(C)C)c1 | 14.5% (active)
COc1ccc(Cl)cc1C(=O)NNC(=S)NC(=O)/C=C/c1ccco1 | 83.3% (active)
COc1cccc(N(CC(=O)N2CCc3ccccc3C2)S(C)(=O)=O)c1 | 1.72%
CCCCCC(=O)NC(=S)NNC(=O)c1ccc([N+](=O)[O-])cc1 | 91.4% (active)
O=C(NCCc1ccccc1)Oc1ccc(Cl)cc1 | 1.7%
